ChEMBL document CHEMBL1138683 (J Med Chem, 2004)

Assays:
[1] = Anticonvulsant activity administered intra peritoneally to mouse for toxicity; conditions: in vivo, ip
Mus musculus [2] = test: Anticonvulsant activity administered intra peritoneally to mouse at subcutaneous metrazol test; assay type: functional; conditions: sc
Mus musculus [3] = test: Anticonvulsant activity administered intra peritoneally to mouse at maximal electro shock test; the interval in parenthesis stands for 95% confidence interval; assay type: functional
[4] = Anti convulsant activity administered intra peritoneally to mouse for toxicity at 4 hr with dose of 100 mg/kg; 1/4= No of animals exhibiting toxicity /No of animals tested; assay type: organism-based; parameters: dose 100 mg/kg; conditions: in vivo, ip
[5] = Anti convulsant activity administered intra peritoneally to mouse for toxicity at 4 hr with dose of 300 mg/kg; 0/2= No of animals exhibiting toxicity /No of animals tested; assay type: organism-based; parameters: dose 300 mg/kg; conditions: in vivo, ip
[6] = Anti convulsant activity administered intra peritoneally to mouse for toxicity at 4 hr with dose of 30 mg/kg; 0/2= No of animals exhibiting toxicity /No of animals tested; assay type: organism-based; parameters: dose 30 mg/kg; conditions: in vivo, ip
[7] = Anti convulsant activity administered intra peritoneally to mouse for toxicity at 0.5 hr with dose of 30 mg/kg; 0/4= No of animals exhibiting toxicity /No of animals tested; assay type: organism-based; parameters: dose 30 mg/kg; conditions: in vivo, ip
[8] = Anti convulsant activity administered intra peritoneally to mouse for toxicity at 0.5 hr with dose of 100 mg/kg; 0/8= No of animals exhibiting toxicity /No of animals tested; assay type: organism-based; parameters: dose 100 mg/kg; conditions: in vivo, ip
[9] = Anti convulsant activity administered intra peritoneally to mouse for toxicity at 0.5 hr with dose of 300 mg/kg; 4/4= No of animals exhibiting toxicity /No of animals tested; assay type: organism-based; parameters: dose 300 mg/kg; conditions: in vivo, ip
Mus musculus [10] = test: Anti convulsant activity administered intra peritoneally to mouse at maximal electroshock test at 4 hr after the drug administered with dose of 30 mg/kg; 0/1= No of animals protected /No of animals tested; assay type: functional
Mus musculus [11] = test: Anti convulsant activity administered intra peritoneally to mouse at maximal electroshock test at 4 hr after the drug administered with dose of 100 mg/kg; 0/3= No of animals protected /No of animals tested; assay type: functional
Mus musculus [12] = test: Anti convulsant activity administered intra peritoneally to mouse at maximal electroshock test at 4 hr after the drug administered with dose of 300 mg/kg; 0/1= No of animals protected /No of animals tested; assay type: functional
Mus musculus [13] = test: Anti convulsant activity administered intra peritoneally to mouse at maximal electroshock test at 0.5 h after the drug administered with dose of 30 mg/kg; 0/1= No of animals protected /No of animals tested; assay type: functional
Mus musculus [14] = test: Anti convulsant activity administered intra peritoneally to mouse for subcutaneous metrazol test at 4 hr after the drug administered with dose of 30 mg/kg; 0/1= No of animals protected /No of animals tested; assay type: functional; conditions: route intraperitoneal
Mus musculus [15] = test: Anti convulsant activity administered intra peritoneally to mouse at maximal electroshock test at 0.5 hr after the drug administered with dose of 100 mg/kg; 0/3= No of animals protected /No of animals tested; assay type: functional
Mus musculus [16] = test: Anti convulsant activity administered intra peritoneally to mouse at maximal electroshock test at 0.5 hr after the drug administered with dose of 300 mg/kg; 1/1= No of animals protected /No of animals tested; assay type: functional
Mus musculus [17] = test: Anti convulsant activity administered intra peritoneally to mouse for subcutaneous metrazol test at 4 hr after the drug administered with dose of 100 mg/kg; 0/1= No of animals protected /No of animals tested; assay type: functional
Rattus norvegicus [18] = test: Anticonvulsant activity after oral administration of 50 mg/kg dose after 30 min in rats; +means 25% of animal protected; assay type: functional, organism-based; parameters: dose 50 mg/kg
Procedure, shortened: (§1)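 Rats dosed orally with compound dissolved or suspended in 0.5% methylcellulose (0.04 mL per 10 g body weight). Anticonvulsant protection (MES or scMet) and toxicity scored at 15 min, 30 min, 1 h, 2 h and 4 h after dosing. Graded in steps of 25% of animals protected or showing toxicity.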

Rattus norvegicus [19] = test: Anticonvulsant activity after oral administration of 50 mg/kg dose after 2 hr in rats; ++ means 50% of animals protected; assay type: functional, organism-based; parameters: dose 50 mg/kg
Procedure, shortened: (§2)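 Oral dosing of rats at a single dose, compound dissolved or suspended in 0.5% methylcellulose. Protection in the MES or scMet test checked 15 min, 30 min, 1 h, 2 h and 4 h after dosing. Scored as 25/50/75/100% of animals protected (+ to ++++), – for none.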

Rattus norvegicus [20] = test: Anticonvulsant activity after oral administration of 50 mg/kg dose after 4 hr in rats; + means 25% of the animal protected; assay type: functional, organism-based; parameters: dose 50 mg/kg; procedure, shortened: as §1
Rattus norvegicus [21] = test: Anticonvulsant activity after oral administration of 50 mg/kg dose after 30 min in rats; + means 25% of animals protected; assay type: functional, organism-based; parameters: dose 50 mg/kg; procedure, shortened: as §2
Mus musculus [22] = test: Anti convulsant activity administered intra peritoneally to mouse for subcutaneous metrazol test at 4 hr with dose of 300 mg/kg; 0/1= No of animals protected /No of animals tested; assay type: functional
Mus musculus [23] = test: Anti convulsant activity administered intra peritoneally to mouse for subcutaneous metrazol test at 0.5 hr with dose of 30 mg/kg; 0/1= No of animals protected /No of animals tested; assay type: functional
Mus musculus [24] = test: Anti convulsant activity administered intra peritoneally to mouse for subcutaneous metrazol test at 0.5 hr with dose of 100 mg/kg; 0/1= No of animals protected /No of animals tested; assay type: functional
Mus musculus [25] = test: Anti convulsant activity administered intra peritoneally to mouse for subcutaneous metrazol test at 0.5 h with dose of 300 mg/kg; 0/1= No of animals protected /No of animals tested; assay type: functional
Rattus norvegicus [26] = test: Anticonvulsant activity after oral administration of 50 mg/kg dose after 1 hr in rats; +means25% of animals protected; assay type: functional, organism-based; parameters: dose 50 mg/kg; procedure, shortened: as §2
[27] = Anti convulsant activity administered intra peritoneally to mouse for toxicity at 4 hr with dose of 100 mg/kg; 0/4= No of animals exhibiting toxicity /No of animals tested; assay type: organism-based; parameters: dose 100 mg/kg; conditions: in vivo, ip
[28] = Anti convulsant activity administered intra peritoneally to mouse for toxicity at 0.5 hr with dose of 100 mg/kg; 1/8= No of animals exhibiting toxicity /No of animals tested; assay type: organism-based; parameters: dose 100 mg/kg; conditions: in vivo, ip
Mus musculus [29] = test: Anti convulsant activity administered intra peritoneally to mouse at maximal electroshock test at 4 hr after the drug administered with dose of 300 mg/kg; 1/1= No of animals protected /No of animals tested; assay type: functional
Rattus norvegicus [30] = test: Anticonvulsant activity after oral administration of 100 mg/kg dose after 1 hr in rats; + means 25% of the animals protected; assay type: functional, organism-based; parameters: dose 100 mg/kg; procedure, shortened: as §2
Rattus norvegicus [31] = test: Anticonvulsant activity after oral administration of 100 mg/kg dose after 2 hr in rats; + means 25% of the animals protected; assay type: functional, organism-based; parameters: dose 100 mg/kg; procedure, shortened: as §2
Rattus norvegicus [32] = test: Anticonvulsant activity after oral administration of 50 mg/kg dose after 4 hr in rats;+ means 25% of the animals protected; assay type: functional, organism-based; parameters: dose 50 mg/kg; procedure, shortened: as §1
Rattus norvegicus [33] = test: Anticonvulsant activity after oral administration of 50 mg/kg dose after 15 min in rats; ++ means 50% of the animal protected; assay type: functional, organism-based; parameters: dose 50 mg/kg; procedure, shortened: as §2
Rattus norvegicus [34] = test: Anticonvulsant activity after oral administration of 50 mg/kg dose after 2 hr in rats; ++ means 50% of the animal is protected; assay type: functional, organism-based; parameters: dose 50 mg/kg; procedure, shortened: as §2
Rattus norvegicus [35] = test: Anticonvulsant activity after oral administration of 50 mg/kg dose after 30 min in rats; + means 25% of the animal protected; assay type: functional, organism-based; parameters: dose 50 mg/kg; procedure, shortened: as §2
Rattus norvegicus [36] = test: Anticonvulsant activity after oral administration of 100 mg/kg dose after 15 min in rats;+means 25% of the animals protected; assay type: functional, organism-based; parameters: dose 100 mg/kg; procedure, shortened: as §2
Rattus norvegicus [37] = test: Anticonvulsant activity after oral administration of 50 mg/kg dose after 1 hr in rats;+means 25% of the animals protected; assay type: functional, organism-based; parameters: dose 50 mg/kg; procedure, shortened: as §2
Rattus norvegicus [38] = test: Anticonvulsant activity after oral administration of 50 mg/kg dose after 2 hr in rats; +++ means 75% of the animal is protected; assay type: functional, organism-based; parameters: dose 50 mg/kg; procedure, shortened: as §2
Rattus norvegicus [39] = test: Anticonvulsant activity after oral administration of 50 mg/kg dose after 30 min in rats; ++ means 50% of the animal protected; assay type: functional, organism-based; parameters: dose 50 mg/kg; procedure, shortened: as §1
Rattus norvegicus [40] = test: Anticonvulsant activity after oral administration of 125 mg/kg dose after 30 min in rats;++ means 50% of the animals protected; assay type: functional, organism-based; parameters: dose 125 mg/kg; procedure, shortened: as §2
Rattus norvegicus [41] = test: Anticonvulsant activity administered orally to rat at subcutaneous metrazol test; assay type: functional

Question: Which TD50 [1] does the source give for `CC1(C)C(C(=O)NCO)C1(C)C` here?
Answer: 146 mg/kg

Question: And the ED50 (Mus musculus [2])?
Answer: 120 mg/kg

Question: And the ED50 (Mus musculus [3])?
Answer: > 220 mg/kg

Question: Which results are given for `CC1(C)C(C(=O)NC2CC2)C1(C)C`?
Answer: Toxicity [4]: 1; Toxicity [5]: 0; Toxicity [6]: 0; Toxicity [7]: 0; Toxicity [8]: 0; Toxicity [9]: 4; Activity (Mus musculus [10]): 0; Activity (Mus musculus [11]): 0; Activity (Mus musculus [12]): 0; Activity (Mus musculus [13]): 0; Activity (Mus musculus [14]): 0; Activity (Mus musculus [15]): 0; Activity (Mus musculus [16]): 1; Activity (Mus musculus [17]): 0; Activity (Rattus norvegicus [18]): 25% of animal protected; Activity (Rattus norvegicus [19]): 25% of animal protected; Activity (Rattus norvegicus [20]): 25% of animal protected; Activity (Rattus norvegicus [21]): 25% of animal protected; Activity (Mus musculus [22]): 0; Activity (Mus musculus [23]): 0; Activity (Mus musculus [24]): 0; Activity (Mus musculus [25]): 0; Activity (Rattus norvegicus [26]): 25% of animal protected

Question: Which Toxicity [5] does the source give for `CNC(=O)NC(=O)C1C(C)(C)C1(C)C` here?
Answer: 0

Question: And the Toxicity [6]?
Answer: 0

Question: And the Toxicity [27]?
Answer: 0

Question: And the Toxicity [7]?
Answer: 0

Question: And the Toxicity [28]?
Answer: 1

Question: What about the Toxicity [9] of the same compound?
Answer: 4

Question: What about the Activity (Mus musculus [10]) of the same compound?
Answer: 0

Question: And the Activity (Mus musculus [11])?
Answer: 0

Question: And the Activity (Mus musculus [29])?
Answer: 1

Question: And the Activity (Mus musculus [13])?
Answer: 0

Question: What about the Activity (Mus musculus [14]) of the same compound?
Answer: 0

Question: What about the Activity (Mus musculus [15]) of the same compound?
Answer: 0

Question: And the Activity (Mus musculus [16])?
Answer: 1

Question: And the Activity (Mus musculus [17])?
Answer: 0

Question: And the Activity (Rattus norvegicus [30])?
Answer: 25% of the animal protected

Question: What about the Activity (Rattus norvegicus [31]) of the same compound?
Answer: 25% of the animal protected

Question: And the Activity (Rattus norvegicus [32])?
Answer: 25% of the animal protected

Question: What about the Activity (Rattus norvegicus [33]) of the same compound?
Answer: 25% of the animal protected

Question: What about the Activity (Rattus norvegicus [34]) of the same compound?
Answer: 25% of the animal protected

Question: And the Activity (Rattus norvegicus [35])?
Answer: 25% of the animal protected

Question: What about the Activity (Mus musculus [22]) of the same compound?
Answer: 0

Question: And the Activity (Mus musculus [23])?
Answer: 0

Question: What about the Activity (Mus musculus [24]) of the same compound?
Answer: 0

Question: And the Activity (Mus musculus [25])?
Answer: 0

Question: And the “Anticonvulsant Activity” value (Rattus norvegicus [36])?
Answer: 25% of the animals protected

Question: With `CN(C)C(=O)NC(=O)C1C(C)(C)C1(C)C` as the compound, how does the Toxicity [5] read?
Answer: 0

Question: And the Toxicity [6]?
Answer: 0

Question: And the Toxicity [27]?
Answer: 0

Question: And the Toxicity [7]?
Answer: 0

Question: What about the Toxicity [28] of the same compound?
Answer: 1

Question: And the Activity (Mus musculus [10])?
Answer: 0

Question: What about the Activity (Mus musculus [11]) of the same compound?
Answer: 0

Question: And the Activity (Mus musculus [29])?
Answer: 1

Question: What about the Activity (Mus musculus [14]) of the same compound?
Answer: 0

Question: What about the Activity (Mus musculus [15]) of the same compound?
Answer: 0

Question: What about the Activity (Mus musculus [16]) of the same compound?
Answer: 1

Question: And the Activity (Mus musculus [17])?
Answer: 0

Question: And the Activity (Rattus norvegicus [37])?
Answer: 25% of the animals protected

Question: And the Activity (Rattus norvegicus [38])?
Answer: 25% of the animals protected

Question: And the Activity (Rattus norvegicus [39])?
Answer: 25% of the animals protected

Question: And the Activity (Rattus norvegicus [40])?
Answer: 25% of the animals protected

Question: And the Activity (Mus musculus [22])?
Answer: 0

Question: What about the Activity (Mus musculus [23]) of the same compound?
Answer: 0

Question: What about the Activity (Mus musculus [24]) of the same compound?
Answer: 0

Question: And the Activity (Mus musculus [25])?
Answer: 0

Question: What does the source list for `CCCC(CCC)C(=O)O` [VALPROIC ACID]?
Answer: ED50 (Rattus norvegicus [41]): 646 mg/kg; ED50 (Mus musculus [2]): 220 mg/kg
